Measurements taken from ChEMBL document CHEMBL4673335, “Store-Operated Calcium Entry as a Therapeutic Target in Acute Pancreatitis: Discovery and Development of Drug-Like SOCE Inhibitors” (J Med Chem, 2020).
Calls of active or inactive are those of the source. The rule behind the calls is not given here.

Tests used:
Format in all cases: cell-based
[1] = target: T1, ORAI1/STIM1 (Homo sapiens) (UniProt Q96D31+Q13586); test: Inhibition of STIM1/Orai1 (unknown origin) expressed in HEK293 cells assessed as reduction in tBHQ-induced calcium response at 10 uM relative to control
T1 sequence (Q13586 23-685 partner limits assumed): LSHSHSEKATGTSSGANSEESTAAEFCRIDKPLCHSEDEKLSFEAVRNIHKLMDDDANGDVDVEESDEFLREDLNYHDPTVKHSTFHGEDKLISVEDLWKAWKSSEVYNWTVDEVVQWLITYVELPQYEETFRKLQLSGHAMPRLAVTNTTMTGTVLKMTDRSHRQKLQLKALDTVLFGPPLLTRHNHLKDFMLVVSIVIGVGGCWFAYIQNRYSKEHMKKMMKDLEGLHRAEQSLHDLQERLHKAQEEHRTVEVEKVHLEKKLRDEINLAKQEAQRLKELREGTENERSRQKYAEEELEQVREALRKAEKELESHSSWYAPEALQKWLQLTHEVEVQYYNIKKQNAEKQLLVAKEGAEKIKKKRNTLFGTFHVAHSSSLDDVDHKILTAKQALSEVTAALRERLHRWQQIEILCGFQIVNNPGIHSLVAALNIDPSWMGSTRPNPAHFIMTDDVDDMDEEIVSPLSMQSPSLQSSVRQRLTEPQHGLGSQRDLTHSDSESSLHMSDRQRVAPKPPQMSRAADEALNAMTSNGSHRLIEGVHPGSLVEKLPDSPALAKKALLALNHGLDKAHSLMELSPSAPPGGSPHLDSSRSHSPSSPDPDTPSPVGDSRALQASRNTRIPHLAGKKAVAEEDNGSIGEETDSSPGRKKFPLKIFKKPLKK
T1 sequence (Q96D31 whole entry): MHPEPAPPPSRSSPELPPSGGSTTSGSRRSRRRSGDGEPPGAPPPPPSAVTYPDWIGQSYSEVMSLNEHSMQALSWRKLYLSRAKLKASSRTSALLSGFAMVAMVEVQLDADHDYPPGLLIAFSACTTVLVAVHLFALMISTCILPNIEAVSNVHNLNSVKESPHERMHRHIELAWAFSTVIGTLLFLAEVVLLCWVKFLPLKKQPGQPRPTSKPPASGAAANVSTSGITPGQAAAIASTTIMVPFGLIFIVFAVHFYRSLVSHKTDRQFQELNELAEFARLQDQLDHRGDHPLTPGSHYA
In short: (§1)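 HEK cells, calcium imaging by fluorescence microscopy. Ca2+ added after 600 s and intracellular levels recorded. Traces averaged over 200 cells, then scored as AUC, peak amplitude and slope of the Ca2+ rise versus untreated control. Compound working solutions diluted from a 50 mM DMSO stock to 0.1% DMSO in physiologic buffer.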

[2] = tested on: HEK293; test: Cytotoxicity in HEK293 cells assessed as cell viability at 10 uM after 24 hrs by MTT assay; details: human, hek293, 24 h
In short: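 MTT viability assay. HEK cells seeded at 20,000 per well, treated 24 h after plating for a further 24 h. MTT at 0.25 mg/mL final for 60 min at 37 °C. Crystals dissolved in isopropyl alcohol/HCl (1 M), absorbance read at 570 nm. Compounds diluted to 0.1% DMSO in culture medium.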

[3] = tested on: HEK293; test: Cytotoxicity in HEK293 cells assessed as cell viability at 50 uM after 72 hrs by MTT assay; details: human, hek293, 72 h
In short: (§2)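 MTT viability in HEK cells after 72 h treatment at 50 μM, with or without 100 μM uridine. MTT at 0.25 mg/mL final for 60 min at 37 °C, solubilized in isopropyl alcohol/HCl (1 M), absorbance read at 570 nm. Mean ± SEM, Student t-test against control.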

[4] = tested on: HEK293; test: Cytotoxicity in HEK293 cells assessed as cell viability at 50 uM after 72 hrs in presence of excess uridine by MTT assay; details: human, hek293, 72 h; in short: as §2
[5] = target: ORAI1/STIM1 (Homo sapiens, UniProt Q13586+Q96D31); test: Inhibition of STIM1/Orai1 (unknown origin) expressed in HEK293 cells assessed as reduction in tBHQ-induced calcium response
ORAI1/STIM1, sequence (Q96D31 whole entry): as above
ORAI1/STIM1, sequence (Q13586 whole entry): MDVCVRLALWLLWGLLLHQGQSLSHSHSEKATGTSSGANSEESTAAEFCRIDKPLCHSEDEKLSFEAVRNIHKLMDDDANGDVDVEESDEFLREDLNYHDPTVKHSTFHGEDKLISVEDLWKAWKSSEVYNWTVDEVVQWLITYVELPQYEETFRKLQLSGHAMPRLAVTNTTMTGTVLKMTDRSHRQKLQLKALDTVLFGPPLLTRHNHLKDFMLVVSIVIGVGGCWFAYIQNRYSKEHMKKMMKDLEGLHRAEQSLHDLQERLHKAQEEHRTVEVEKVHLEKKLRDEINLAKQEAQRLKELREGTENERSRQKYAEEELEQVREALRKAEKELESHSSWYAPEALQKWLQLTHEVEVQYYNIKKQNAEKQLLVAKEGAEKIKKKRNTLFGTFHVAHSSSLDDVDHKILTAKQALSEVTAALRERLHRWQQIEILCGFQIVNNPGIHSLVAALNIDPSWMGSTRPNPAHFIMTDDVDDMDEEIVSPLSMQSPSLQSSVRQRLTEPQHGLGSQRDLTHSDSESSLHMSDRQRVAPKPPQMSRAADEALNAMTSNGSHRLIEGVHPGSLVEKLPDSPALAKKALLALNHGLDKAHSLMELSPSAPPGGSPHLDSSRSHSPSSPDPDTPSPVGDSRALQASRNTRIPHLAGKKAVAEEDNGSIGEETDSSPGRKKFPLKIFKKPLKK

[6] = target: T1, ORAI1/STIM1 (Homo sapiens); test: Inhibition of STIM1/Orai1 (unknown origin) expressed in HEK293 cells assessed as reduction in tBHQ-induced calcium response by measuring decrease in calcium entry AUC at 10 uM relative to control; in short: as §1
[7] = target: T1, ORAI1/STIM1 (Homo sapiens); test: Inhibition of STIM1/Orai1 (unknown origin) expressed in HEK293 cells assessed as reduction in tBHQ-induced calcium response by measuring decrease in peak amplitude of calcium entry at 10 uM relative to control; in short: as §1
[8] = dose 3.0 µM, in the assay text read “at 3 uM” for “at 10 uM”

COc1cccc(-c2ccc(-c3cn(-c4cccc(C(=O)O)c4)nn3)cc2)c1
inhibition [1, 8]: 29.5%

COc1cccc(OC)c1-c1ccc(-n2cc(-c3cccc(C(=O)O)c3)nn2)cc1
inhibition ([1]; dose 10.0 µM): 25.8%

O=C(O)c1cccc(C(=O)Nc2ccc(-c3ccc4c(c3)OCCO4)cc2)c1
inhibition ([1]; dose 10.0 µM): 51.8% | Activity [2]: 50.3% | Activity [3]: Toxic | Activity [4]: Non-Toxic

COc1ccc(OC)c(-c2ccc(-c3cn(-c4cccc(C(=O)O)c4)nn3)cc2)c1
inhibition ([1]; dose 10.0 µM): 87.8% | Activity [2]: 71.8% | IC50 [5]: 1790 nM | inhibition [6]: Active | inhibition [7]: Active

O=C(O)c1cccc(-c2cn(-c3ccc(-c4ccc5c(c4)OCO5)cc3)nn2)c1
inhibition ([1]; dose 10.0 µM): 67.3%

COc1ccc(OC)c(-c2ccc(-n3cc(-c4ccnc(C(=O)O)c4)nn3)cc2)c1
inhibition ([1]; dose 10.0 µM): 79.9%

COC(=O)c1cc(-n2cc(-c3ccc(-c4cc(OC)ccc4OC)cc3)nn2)ccn1
inhibition ([1]; dose 10.0 µM): 73.5%

O=C(Nc1ccc(-n2nc(C(F)(F)F)cc2C(F)(F)F)cc1)c1ccncc1F
Activity [3]: Toxic | Activity [4]: Toxic

O=C(O)c1cccc(-n2cc(-c3ccc(-c4ccc5c(c4)OCO5)cc3)nn2)c1
inhibition ([1]; dose 10.0 µM): 0%

O=C(O)c1cccc(-c2cn(-c3ccc(-c4ccccc4)cc3)nn2)c1
inhibition ([1]; dose 10.0 µM): 51%

Cc1c(-c2ccc(-c3ccccc3F)cc2)nc2ccc(F)cc2c1C(=O)O [BREQUINAR]
Activity [3]: Non-Toxic

COc1ccccc1-c1ccc(-n2cc(-c3cccc(C(=O)O)c3)nn2)cc1
inhibition ([1]; dose 10.0 µM): 45.9%

CSc1cccc(-c2ccc(-n3cc(-c4cccc(C(=O)O)c4)nn3)cc2)c1
inhibition [1, 8]: 23.6%

COc1ccc(OC)c(-c2ccc(-c3cn(-c4ccnc(C(=O)O)c4)nn3)cc2)c1
inhibition ([1]; dose 10.0 µM): 57.2%

COc1ccccc1-c1ccc(-c2cn(-c3cccc(C(=O)O)c3)nn2)cc1
inhibition [1, 8]: 12%

COc1ccc(-c2ccc(-c3cn(-c4cccc(C(=O)O)c4)nn3)cc2)c(OC)c1
inhibition ([1]; dose 10.0 µM): 53%

COc1cc(OC)cc(-c2ccc(-c3cn(-c4cccc(C(=O)O)c4)nn3)cc2)c1
inhibition ([1]; dose 10.0 µM): 75.4%

COc1ccc(OC)c(-c2ccc(-c3cn(-c4cccnc4)nn3)cc2)c1
inhibition ([1]; dose 10.0 µM): 1.2%

O=C(O)c1cccc(-n2cc(-c3ccc(-c4cccc5c4OCCO5)cc3)nn2)c1
inhibition ([1]; dose 10.0 µM): 44.1%

COc1ccc(-c2ccc(-n3cc(-c4cccc(C(=O)O)c4)nn3)cc2)c(OC)c1
inhibition ([1]; dose 10.0 µM): 56.4%

COc1ccc(OC)c(-c2ccc(-c3cn(-c4ccncc4)nn3)cc2)c1
inhibition ([1]; dose 10.0 µM): -1.7%

Cc1cccc(F)c1C(=O)Nc1cnc(-c2cc3c(cc2Cl)OC(F)(F)O3)cn1 [ZEGOCRACTIN]
Activity [3]: Toxic | Activity [4]: Toxic

O=C(O)c1cccc(NC(=O)c2ccc(-c3ccc4c(c3)OCCO4)cc2)c1
inhibition ([1]; dose 10.0 µM): 22.6% | Activity [2]: 95.3% | Activity [4]: Non-Toxic

COc1ccc(OC)c(-c2ccc(-n3cc(-c4cccc(C(=O)O)c4)nn3)cc2)c1
inhibition ([1]; dose 10.0 µM): 76.2%

COc1ccc(-c2ccc(-c3cn(-c4cccc(C(=O)O)c4)nn3)cc2)cc1OC
inhibition ([1]; dose 10.0 µM): 39.6%

O=C(O)c1cccc(-n2cc(-c3ccc(-c4ccc5c(c4)OCCO5)cc3)nn2)c1
inhibition ([1]; dose 10.0 µM): 81.1% | Activity [2]: 71.7%

CSc1cccc(-c2ccc(-c3cn(-c4cccc(C(=O)O)c4)nn3)cc2)c1
inhibition ([1]; dose 10.0 µM): 0%

COc1ccc(OC)c(-c2ccc(-c3cn(-c4ccncc4F)nn3)cc2)c1
inhibition ([1]; dose 10.0 µM): 26.2%

COc1ccc(OC)c(-c2ccc(-n3cc(-c4ccccn4)nn3)cc2)c1
inhibition ([1]; dose 10.0 µM): 0%

COc1ccc(-c2ccc(-n3cc(-c4cccc(C(=O)O)c4)nn3)cc2)cc1OC
inhibition [1, 8]: 54.3%

O=C(O)c1cccc(-n2cc(-c3ccc(-c4ccccc4)cc3)nn2)c1
inhibition [1, 8]: 1.8%

O=C(O)c1cccc(-c2cn(-c3ccc(-c4ccc5c(c4)OCCO5)cc3)nn2)c1
IC50 [5]: 1200 nM | Activity [3]: Non-Toxic | Activity [4]: Non-Toxic

COc1ccc(OC)c(-c2ccc(-n3cc(-c4ccncc4F)nn3)cc2)c1
inhibition ([1]; dose 10.0 µM): -4.9%

O=C(O)c1cccc(-c2cn(-c3ccc(-c4cccc(O)c4)cc3)nn2)c1
inhibition [1, 8]: 0%

C/C(O)=C(\C#N)C(=O)Nc1ccc(C(F)(F)F)cc1 [TERIFLUNOMIDE]
Activity [3]: Non-Toxic
